The source made the active and inactive calls. The rule behind the calls is not given here.
How the values were obtained:
[1] = Inhibition of rhesus monkey brain PDE2A3 expressed in human AD293 cells using FAM-labeled cAMP/cGMP as substrate incubated for 60 mins measured after 1 hr by IMAP based fluorescence polarization assay
[2] = Selectivity ratio of IC50 for human GST-tagged PDE6C expressed in insect cells to IC50 for rhesus monkey brain PDE2A3 expressed in human AD293 cells
[3] = Volume of distribution at steady state in rhesus monkey; type: ADME, organism-based, Macaca mulatta; conditions: in vivo, read-out: Vdss
[4] = Intrinsic clearance in human liver microsomes; type: ADME, microsome; conditions: read-out: CLH
[5] = Clearance in rat; type: ADME, organism-based; conditions: in vivo
[6] = Selectivity ratio of IC50 for human GST-tagged PDE3A expressed in insect cells to IC50 for rhesus monkey brain PDE2A3 expressed in human AD293 cells
[7] = Selectivity ratio of IC50 for human GST-tagged PDE7A expressed in insect cells to IC50 for rhesus monkey brain PDE2A3 expressed in human AD293 cells
P-gp [8] = assay: Substrate activity at rat P-gp assessed as efflux ratio; type: ADME; conditions: not told
[9] = Selectivity ratio of IC50 for human GST-tagged PDE11A4 expressed in insect cells to IC50 for rhesus monkey brain PDE2A3 expressed in human AD293 cells
[10] = Half life in rat; type: ADME, organism-based; conditions: in vivo
Rhesus monkey [11] = assay: Reversal of scopolamine-induced cognitive impairment in rhesus monkey assessed increase in novel object retrieval at 1 mg/kg administered orally 4 hrs prior to testing by novel object recognition test; type: functional, organism-based; conditions: Macaca mulatta
Outline: (§1)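 Rhesus monkeys impaired with scopolamine performed an object retrieval task. A food item was placed deep inside a clear box whose single open side was out of direct view. Each attempt was scored correct if the food was retrieved without touching a closed side. Read-out was percentage correct versus scopolamine alone, with donepezil as positive control.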

[12] = Protein binding in rhesus monkey plasma; type: ADME, cell-free, Macaca mulatta; conditions: read-out: PPB (converted)
[13] = Selectivity ratio of IC50 for human GST-tagged PDE4A1A expressed in insect cells to IC50 for rhesus monkey brain PDE2A3 expressed in human AD293 cells
[14] = Oral bioavailability in rat; type: ADME, organism-based; conditions: in vivo
[15] = Selectivity ratio of IC50 for human GST-tagged PDE9A2 expressed in insect cells to IC50 for rhesus monkey brain PDE2A3 expressed in human AD293 cells
[16] = Protein binding in rat plasma; type: ADME, cell-free; conditions: read-out: PPB (converted)
Rattus norvegicus [17] = assay: Reversal of scopolamine-induced cognitive impairment in Wistar Hannover rat assessed as improvement in episodic memory at 0.1 to 1 mg/kg, po administered 30 mins prior to testing by novel object recognition test; type: functional, organism-based
Outline: (§2)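 Rats given vehicle or scopolamine, then exposed to two identical objects; one hour later exposed to one familiar and one novel object. Recognition memory scored as time spent exploring the novel versus the familiar object. Donepezil served as positive control.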

[18] = Lipophilicity, log D of the compound by HPLC method; type: physicochemical
[19] = Half life in rhesus monkey; type: ADME, organism-based, Macaca mulatta; conditions: in vivo
[20] = Selectivity ratio of IC50 for human GST-tagged PDE10A2 expressed in insect cells to IC50 for rhesus monkey brain PDE2A3 expressed in human AD293 cells
[21] = Volume of distribution at steady state in rat; type: ADME, organism-based; conditions: in vivo, read-out: Vdss
[22] = Selectivity ratio of IC50 for human GST-tagged PDE5A1 expressed in insect cells to IC50 for rhesus monkey brain PDE2A3 expressed in human AD293 cells
Rattus norvegicus [23] = assay: Increase in cGMP levels in rat brain cytosolic fraction of cortical tissue at 3 to 30 mg/kg, po measured after 30 mins by ELISA; type: functional, organism-based
Outline: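 Rats dosed orally at 3, 10 or 30 mg/kg; brain tissue harvested 30 min after dosing and frozen; cortical cGMP measured and compared with controls.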

Rhesus monkey [24] = assay: Reversal of scopolamine-induced cognitive impairment in rhesus monkey assessed increase in novel object retrieval administered orally 4 hrs prior to testing by novel object recognition test; type: functional, organism-based; conditions: Macaca mulatta; outline: as §1
[25] = Selectivity ratio of IC50 for human GST-tagged PDE1A expressed in insect cells to IC50 for rhesus monkey brain PDE2A3 expressed in human AD293 cells
[26] = Selectivity ratio of IC50 for human GST-tagged PDE2A1 expressed in insect cells to IC50 for rhesus monkey brain PDE2A3 expressed in human AD293 cells
[27] = Oral bioavailability in rhesus monkey; type: ADME, organism-based, Macaca mulatta; conditions: in vivo
[28] = Inhibition of CYP450 (unknown origin); type: ADME, Homo sapiens
P-gp [29] = assay: Substrate activity at human P-gp assessed as efflux ratio; type: ADME; conditions: not told
[30] = Clearance in rhesus monkey; type: ADME, organism-based, Macaca mulatta; conditions: in vivo
P-gp [31] = assay: Substrate activity at P-gp (unknown origin) assessed as apparent permeability; type: ADME; conditions: human, not told
[32] = Selectivity ratio of IC50 for human GST-tagged PDE8A1 expressed in insect cells to IC50 for rhesus monkey brain PDE2A3 expressed in human AD293 cells
Rattus norvegicus [33] = assay: Reversal of scopolamine-induced cognitive impairment in Wistar Hannover rat assessed as improvement in episodic memory at 1.8 mg/kg, ip administered 30 mins prior to testing by novel object recognition test; type: functional, organism-based; outline: as §2
Rhesus monkey [34] = assay: Reversal of scopolamine-induced cognitive impairment in rhesus monkey assessed increase in novel object retrieval at 0.3 mg/kg by novel object recognition test; type: functional, organism-based; conditions: Macaca mulatta; outline: as §1

Compound	IC50 [1] [nM]	efflux ratio (P-gp [8])	logD [18]	efflux ratio (P-gp [29])	Ratio IC50 [2]	Ratio IC50 [6]	Ratio IC50 [7]	Ratio IC50 [9]	Ratio IC50 [13]	Ratio IC50 [15]	Ratio IC50 [20]	Ratio IC50 [22]	Ratio IC50 [25]	Ratio IC50 [26]	Ratio IC50 [32]	other results
Cc1nc2c(c(CO)nn2[C@@H](C)c2ccc(C(F)(F)F)cc2)c(=O)[nH]1	2	3	2.2 to 2.7	1	> 500	> 500	> 500	> 500	> 500	315	> 500	> 500	> 500	> 500	> 500	Vd [3]: 0.88 L/kg; CLint scaled [4]: < 6.2 mL/min/kg; clearance [5]: 5.6 mL/min/kg; half-life [10]: 2.9 h; Activity (Rhesus monkey [11]): inactive; fraction unbound [12]: 0.1; bioavailability [14]: 84%; fraction unbound [16]: 0.15; Activity (Rattus norvegicus [17]): Active; half-life [19]: 5.2 h; Vd [21]: 1.4 L/kg; Activity (Rattus norvegicus [23]): Active; Activity (Rhesus monkey [24]): Dose-dependent effect; bioavailability [27]: 100%; IC50 [28]: > 50000 nM; clearance [30]: 2 mL/min/kg; Papp (P-gp [31]): 37 ×10⁻⁶ cm/s
C[C@@H](c1ccc(C(F)(F)F)cc1)n1nc(CC(F)(F)F)c2c(=O)[nH]c(O)nc21	0.96	19	1.8	4.8	> 12000	> 12000	> 12000	> 12000	> 12000	> 12000	> 12000	> 12000	> 12000	> 12000	> 12000	–
Cc1nc2c(c(C)nn2[C@@H](C)c2ccc(C(F)(F)F)cc2)c(=O)[nH]1	23	–	2.7	–	> 500	0 to 100	> 500	101 to 500	101 to 500	4	101 to 500	101 to 500	0 to 100	–	> 500	–
COc1cc2c(cc1OC)C(=O)C(CC1CCN(Cc3ccccc3)CC1)C2 (stereo not given)	–	–	–	–	–	–	–	–	–	–	–	–	–	–	–	Activity (Rattus norvegicus [33]): Active; Activity (Rhesus monkey [34]): Active

Second part, led by results:

IC50 [1] [nM]	efflux ratio (P-gp [8])	logD [18]	efflux ratio (P-gp [29])	Compound	Ratio IC50 [2]	Ratio IC50 [6]	Ratio IC50 [7]	Ratio IC50 [9]	Ratio IC50 [13]	Ratio IC50 [15]	Ratio IC50 [20]	Ratio IC50 [22]	Ratio IC50 [25]	Ratio IC50 [26]	Ratio IC50 [32]	other results
2	–	–	–	C[C@@H](c1ccc(C(F)(F)F)cc1)n1nc(CF)c2c(=O)[nH]c(O)nc21	–	–	–	–	–	–	–	–	–	–	–	–
216	–	–	–	Cc1nc2c(c(CO)nn2[C@H](C)c2ccc(C(F)(F)F)cc2)c(=O)[nH]1	–	–	–	–	–	–	–	–	–	–	–	–
0.89	35	–	11	COc1ccc(Cc2nc3c(c(CO)nn3[C@@H](C)c3ccc(C(F)(F)F)cc3)c(=O)[nH]2)cc1OC	–	–	–	–	–	–	–	–	–	–	–	–
9	–	–	–	Cc1nc2c(c(CO)nn2[C@H](c2ccc(C(F)(F)F)cc2)C(C)(C)C)c(=O)[nH]1	–	–	–	–	–	–	–	–	–	–	–	–
14	0.38	1.1	0.32	C[C@@H](c1ccc(C(F)(F)F)cc1)n1nc(CO)c2c(=O)[nH]c(O)nc21	> 1000	> 1000	> 1000	> 1000	> 1000	1190	> 1000	> 1000	> 1000	> 1000	> 1000	Papp (P-gp [31]): 41 ×10⁻⁶ cm/s
1.3	–	–	–	Cc1nc2c(c(CO)nn2[C@@H](C)c2ccc(C(F)(F)F)c(F)c2)c(=O)[nH]1	–	–	–	–	–	950	–	–	–	–	–	–
